According to ChEMBL document CHEMBL1122224, “Synthesis and gastric antisecretory properties of 4,5-unsaturated derivatives of 15-deoxy-16-hydroxy-16-methylprostaglandin E1” (J Med Chem, 1983):

What was measured:
[1] = tested on: Canis familiaris; assay: Antisecretory activity after iv administration in histamine-stimulated Heidenhain pouch dogs; Range is 0.3-1.0; assay type: functional; settings: Canis lupus familiaris
Summary of the method: (§1)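 Conscious Heidenhain-pouch dogs, fasted 18 h, with iv saline. Histamine is infused at 1.0 mg/h (about 13.0 mL/h) to a steady plateau. A single iv bolus of PG follows, from ethanol stock diluted in isoosmotic phosphate buffer (≤20% alcohol). Doses are log-spaced, usually 0.1–100 μg/kg, with ≥2 dogs per dose. Acid is measured by titration to pH 7.0 in 15-min samples; ED50 is the 50% inhibition of total acid output.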

[2] = tested on: Canis familiaris; assay: Antisecretory activity after ig administration in histamine-stimulated gastric fistula dogs; Range is 4.5-10.0; assay type: functional; settings: Canis lupus familiaris, Stomach, po
Summary of the method: (§2)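 Conscious gastric-fistula dogs, fasted 18 h, in Pavlov stands with iv 0.15 M NaCl. After basal collection, histamine is infused iv at 1.0 mg/h (about 6.5 mL/h). At the steady-state plateau, the PG is given intragastrically through a dosing plug and the cannula is closed 30 min. Collections are then taken every 15 min and titrated with 0.1 N NaOH to pH 7.0.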

[3] = tested on: Rattus norvegicus; assay: Diarrheal effect after ig administration in rats; assay type: functional; settings: po
Summary of the method: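 Male Charles River rats, 210–230 g, are fasted 24 h and housed singly. Logarithmically graded oral PG doses are given, N = 6–12. Diarrhea is scored all-or-none at hourly intervals up to 8 h after dosing, and an ED50 is derived.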

[4] = Ratio of ED50 of diarrheal effect to antisecretory effect; assay type: ADME; settings: read-out: Therapeutic index
Summary of the method: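 Ratio of the oral diarrheal ED50 in fasted male rats to the ig antisecretory ED50 in histamine-stimulated gastric-fistula dogs.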

[5] = tested on: Canis familiaris; assay: Antisecretory activity after ig administration in histamine-stimulated gastric fistula dogs; Range is 2.4-3.0; assay type: functional; settings: Canis lupus familiaris, Stomach, po; summary of the method: as §2
[6] = tested on: Canis familiaris; assay: Antisecretory activity after iv administration in histamine-stimulated Heidenhain pouch dogs.; assay type: functional; settings: Canis lupus familiaris; summary of the method: as §1
[7] = tested on: Canis familiaris; assay: Antisecretory activity after ig administration in histamine-stimulated gastric fistula dogs; Range is 6.5-10.0; assay type: functional; settings: Canis lupus familiaris, Stomach, po; summary of the method: as §2
[8] = tested on: Canis familiaris; assay: Antisecretory activity after ig administration in histamine-stimulated gastric fistula dogs; Range is 0.3-1.0; assay type: functional; settings: Canis lupus familiaris, Stomach, po; summary of the method: as §2
[9] = tested on: Canis familiaris; assay: Antisecretory activity after iv administration in histamine-stimulated Heidenhain pouch dogs; Range is 0.1-0.3; assay type: functional; settings: Canis lupus familiaris; summary of the method: as §1
[10] = tested on: Canis familiaris; assay: Antisecretory activity after ig administration in histamine-stimulated gastric fistula dogs; Range is 5.5-10.0; assay type: functional; settings: Canis lupus familiaris, Stomach, po; summary of the method: as §2

Compound	ED50 [3] [µg/kg]	selectivity ratio [4]	also measured
CCCCC(C)(O)C/C=C/[C@H]1[C@H](O)CC(=O)[C@@H]1C/C=C\CCCC(=O)OC (stereo not given in full)	124	27.6	ED50 [1]: 0.3 µg/kg; ED50 [2]: 4.5 µg/kg
CCCCC(C)(C)[C@H](O)/C=C/C1[C@H](O)CC(=O)[C@@H]1C/C=C\CCCC(=O)OC (stereo not given in full)	10	4.2	ED50 [5]: 2.4 µg/kg
CCCCC(C)(O)C/C=C/[C@H]1[C@H](O)CC(=O)[C@@H]1CCC#CCCC(=O)OC (stereo not given in full)	–	–	ED50 [6]: > 100 µg/kg
CCCCC(C)(O)C/C=C/[C@H]1[C@H](O)CC(=O)[C@@H]1CC/C=C/CCC(=O)OC (stereo not given in full)	–	–	ED50 [6]: 10 µg/kg
CCCCC[C@](C)(O)/C=C/C1[C@H](O)CC(=O)[C@@H]1C/C=C\CCCC(=O)OC (stereo not given in full)	27	4.2	ED50 [7]: 6.5 µg/kg
CCCCC(C)(O)C/C=C/[C@H]1[C@H](O)CC(=O)[C@@H]1CC/C=C\CCC(=O)OC (stereo not given in full) [ENISOPROST]	62	208	ED50 [8]: 0.3 µg/kg; ED50 [9]: 0.1 µg/kg
CCCCC(C)(O)C/C=C/[C@H]1[C@H](O)CC(=O)[C@@H]1CCCCCCC(=O)OC (stereo not given in full) [MISOPROSTOL]	366	66.5	ED50 [1]: 0.3 µg/kg; ED50 [10]: 5.5 µg/kg
